Starred links: 1 amine or outer side, 2 acyl side, 3 side chain; linkers in the order of their positions; H or OH if unused. Non-standard residues stand in square brackets, D forms with d. Residues, ends and D or L forms follow the SMILES beside them. Trp(1-CMe2(2S-oxiranyl)) = CC(C)([C@H]1CO1)n1cc(C[C@H](N)C(=O)O)c2ccccc21; Trp(1-(1,1-Me2-allyl)) = C=CC(C)(C)n1cc(C[C@H](N)C(=O)O)c2ccccc21; X3 = CC(C)([C@H](O)CCl)n1cc(C[C@H](N[*:1])C(=O)[*:2])c2ccccc21; Tyr(3-NO2) = N[C@@H](Cc1ccc(O)c([N+](=O)[O-])c1)C(=O)O; X1 = COC(OC)C(C)C[C@@H](C(=O)[*:2])N(C)[*:1]; X2 = C[C@H](CO)C[C@@H](C(=O)[*:2])N(C)[*:1]; Gly(E-crotyl) = C/C=C/C[C@H](N)C(=O)O; NMeL = CN[C@@H](CC(C)C)C(=O)O
What was measured:
[1] = tested on: Mycobacterium tuberculosis; assay: Bactericidal activity against Mycobacterium tuberculosis H37Rv harboring LuxAB gene assessed as reduction in microbial growth by measuring reduction in relative luminescence units after 7 days by luminometric method; assay type: functional; conditions: 168 h
Outline: (§1)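 Viability was read from an H37Rv luminescent reporter strain carrying plasmid pMV306hsp+LuxAB+G13+CDE. It was incubated with compound for two weeks, with luminescence read on days 7 and 14.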

[2] = tested on: Mycobacterium tuberculosis; assay: Bactericidal activity against Mycobacterium tuberculosis H37Rv harboring LuxAB gene assessed as reduction in microbial growth by measuring reduction in relative luminescence units after 14 days by luminometric method; assay type: functional; conditions: 336 h; outline: as §1

Row | SMILES | MBC [1] [µM] | MBC [2] [µM]
1 | C/C=C/C[C@@H]1NC(=O)[C@H](CC(C)C)N2C(=O)[C@H](C[C@](C)(O)[C@H]2O)N(C)C(=O)[C@H](C)NC(=O)[C@H](Cc2ccc(O)c([N+](=O)[O-])c2)NC(=O)[C@H](CC(C)C)N(C)C(=O)[C@H](Cc2cn(C(C)(C)[C@H]3CO3)c3ccccc23)NC1=O | > 10 | 4.6
2 | C/C=C/C[C@@H]1NC(=O)[C@H](CC(C)C)N2C(=O)[C@H](CC(C)[C@H]2O)N(C)C(=O)[C@H](C)NC(=O)[C@H](Cc2ccc(O)c([N+](=O)[O-])c2)NC(=O)[C@H](CC(C)C)N(C)C(=O)[C@H](Cc2cn(C(C)(C)[C@H]3CO3)c3ccccc23)NC1=O (some centres undefined) | > 10 | 0.88
3 | C/C=C/C[C@@H]1NC(=O)[C@H](CC(C)C)N2C(=O)[C@H](C[C@@H](C)[C@H]2O)N(C)C(=O)[C@H](C)NC(=O)[C@H](Cc2ccc(O)c([N+](=O)[O-])c2)NC(=O)[C@H](CC(C)C)N(C)C(=O)[C@H](Cc2cn(C(C)(C)[C@H](O)CO)c3ccccc23)NC1=O | > 10 | 0.58
4 | C=CC(C)(C)n1cc(C[C@@H]2NC(=O)[C@H](C/C=C/C)NC(=O)[C@H](CC(C)C)NC(=O)[C@H](CC(C)C)N(C)C(=O)[C@H](C)NC(=O)[C@H](Cc3ccc(O)cc3)NC(=O)[C@H](CC(C)C)N(C)C2=O)c2ccccc21 (HELM PEPTIDE1{A.[meL].L.[C/C=C/C[C@H](N[*:1])C(=O)[*:2]].[C=CC(C)(C)n1cc(C[C@H](N[*:1])C(=O)[*:2])c2ccccc21].[meL].Y}$PEPTIDE1,PEPTIDE1,1:R1-7:R2$$$V2.0) | > 10 | 5.2
5 | C=CC(C)(C)n1cc(C[C@@H]2NC(=O)[C@H](C/C=C/C)NC(=O)[C@H](CC(C)C)NC(=O)[C@H](CC(C)C)N(C)C(=O)[C@H](C)NC(=O)[C@H](Cc3ccc(O)c([N+](=O)[O-])c3)NC(=O)[C@H](CC(C)C)N(C)C2=O)c2ccccc21 (cyclo(A[NMeL]L[Gly(E-crotyl)][Trp(1-(1,1-Me2-allyl))][NMeL][Tyr(3-NO2)])) | > 10 | 4.5
6 | C/C=C/C[C@@H]1NC(=O)[C@H](CC(C)C)NC(=O)[C@H](CC(C)C)N(C)C(=O)[C@H](C)NC(=O)[C@H](Cc2ccc(O)c([N+](=O)[O-])c2)NC(=O)[C@H](CC(C)C)NC(=O)[C@H](Cc2cn(C(C)(C)[C@H]3CO3)c3ccccc23)NC1=O (cyclo(A[NMeL]L[Gly(E-crotyl)][Trp(1-CMe2(2S-oxiranyl))]L[Tyr(3-NO2)])) | > 10 | 2.2
7 | C/C=C/C[C@@H]1NC(=O)[C@H](CC(C)C)NC(=O)[C@H](CC(C)C)N(C)C(=O)[C@H](C)NC(=O)[C@H](Cc2ccc(O)c([N+](=O)[O-])c2)NC(=O)[C@H](CC(C)C)N(C)C(=O)[C@H](Cc2cn(C(C)(C)[C@H]3CO3)c3ccccc23)NC1=O (cyclo(A[NMeL]L[Gly(E-crotyl)][Trp(1-CMe2(2S-oxiranyl))][NMeL][Tyr(3-NO2)])) | > 10 | 1
8 | C/C=C/C[C@@H]1NC(=O)[C@H](CC(C)C)NC(=O)[C@H](CC(C)C)N(C)C(=O)[C@H](C)NC(=O)[C@H](Cc2ccc(O)c([N+](=O)[O-])c2)NC(=O)[C@H](CC(C)C)N(C)C(=O)[C@H](Cc2cn(C(C)(C)[C@H](O)CCl)c3ccccc23)NC1=O (cyclo(A[NMeL]L[Gly(E-crotyl)][X3][NMeL][Tyr(3-NO2)])) | > 10 | 3.1
9 | C/C=C/C[C@@H]1NC(=O)[C@H](CC(C)C)NC(=O)[C@H](CC(C)C(OC)OC)N(C)C(=O)[C@H](C)NC(=O)[C@H](Cc2ccc(O)c([N+](=O)[O-])c2)NC(=O)[C@H](CC(C)C)N(C)C(=O)[C@H](Cc2cn(C(C)(C)[C@H]3CO3)c3ccccc23)NC1=O (stereo partly drawn) (cyclo(A[X1]L[Gly(E-crotyl)][Trp(1-CMe2(2S-oxiranyl))][NMeL][Tyr(3-NO2)])) | > 10 | 1.1
10 | C=CC(C)(C)n1cc(C[C@@H]2NC(=O)[C@H](C/C=C/C)NC(=O)[C@H](CC(C)C)NC(=O)[C@H](C[C@H](C)CO)N(C)C(=O)[C@H](C)NC(=O)[C@H](Cc3ccc(O)c([N+](=O)[O-])c3)NC(=O)[C@H](CC(C)C)N(C)C2=O)c2ccccc21 (cyclo(A[X2]L[Gly(E-crotyl)][Trp(1-(1,1-Me2-allyl))][NMeL][Tyr(3-NO2)])) | > 10 | 9.6
11 | NNC(=O)c1ccncc1 [ISONIAZID] | 0.99 | 4
12 | CO[C@H]1/C=C/O[C@@]2(C)Oc3c(C)c(O)c4c(O)c(c(/C=N/N5CCN(C)CC5)c(O)c4c3C2=O)NC(=O)/C(C)=C\C=C\[C@H](C)[C@H](O)[C@@H](C)[C@@H](O)[C@@H](C)[C@H](OC(C)=O)[C@@H]1C [RIFAMPIN] | 0.24 | 0.12

From ChEMBL document CHEMBL4613246, “Antimycobacterial Rufomycin Analogues from Streptomyces atratus Strain MJM3502” (J Nat Prod, 2020)
